High-throughput results deposited in PubChem by Johns Hopkins Ion Channel Center.
In the library only some 3.5% were active in any assay of this set; here they are far more common.
RGS4 block: inhibitors of human RGS4 | B-score at 10 µM | P49798 | AID 463165 | 310,000 compounds, 0.45% hits | HEK293 M3R/RGS4 inducible, Fluo-4 calcium flux; hits give high values; triggered by carbachol at its EC20;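 active = B-score, a plate-corrected calcium signal, over three deviations above library mean, with baseline fluorescence within five deviations of library mean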;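 note: RGS4 expression induced by doxycycline in cells with stable M3 receptor; B-score is computed from the integrated fluorescence ratio over baseline after carbachol; higher B-score means a larger calcium signal and so more RGS4 inhibition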
Target sequence (P49798 whole entry, looked up): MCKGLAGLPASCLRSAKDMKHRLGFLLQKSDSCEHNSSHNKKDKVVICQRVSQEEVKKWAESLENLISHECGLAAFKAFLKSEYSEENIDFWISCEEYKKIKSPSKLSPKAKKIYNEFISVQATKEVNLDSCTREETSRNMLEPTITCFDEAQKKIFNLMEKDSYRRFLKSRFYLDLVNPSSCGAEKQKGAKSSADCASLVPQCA
MrgX1 PAM: allosterically activates human MrgX1 receptor signaling; B-score at 10 µM; Q96LB2; 310,000 compounds, 0.63% hits; MrgX1-HEK293, Fluo-4 calcium flux, FDSS; hits give high values; AID 588675;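 active = plate-corrected calcium response at least 3 library SD above typical, normal starting fluorescence, not activating the receptor alone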;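 note: compound read alongside a low EC10 to EC30 dose of BAM8-22 agonist; peak minus trough fluorescence over baseline measured at the second addition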
Target sequence (Q96LB2 whole entry, looked up): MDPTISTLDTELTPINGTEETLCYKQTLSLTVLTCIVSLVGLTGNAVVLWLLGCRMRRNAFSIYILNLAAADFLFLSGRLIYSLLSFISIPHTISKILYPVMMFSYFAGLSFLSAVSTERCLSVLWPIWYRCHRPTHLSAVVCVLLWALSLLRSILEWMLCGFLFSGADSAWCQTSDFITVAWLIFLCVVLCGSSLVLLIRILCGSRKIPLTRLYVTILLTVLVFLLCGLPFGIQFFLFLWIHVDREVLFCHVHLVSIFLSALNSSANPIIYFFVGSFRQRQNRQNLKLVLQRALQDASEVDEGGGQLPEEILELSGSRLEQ
RGS4 act: RGS4 potentiation or activation; HEK293 M3R/inducible RGS4, carbachol calcium flux Fluo4; hits give low values; B-score at 10 µM; 310,000 compounds, 0.92% hits; AID 463111;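 active = B-score of the integrated calcium signal more than 4 SD below the library mean, with starting fluorescence not abnormally high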;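 note: negative B-score means reduced calcium response which marks RGS4 activation or potentiation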
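Assay system: HEK293 FlpIn-TREx cells, stable M3R, doxycycline-inducible RGS4 / Probe or stimulus: carbachol, ECmax concentration / Times: overnight RGS4 induction, 30 min dye load 37 °C, 20 min compound RT / Signal: kinetic calcium fluorescence imaging with Fluo4-AM dye, 2 µM / Measure: Agonist-evoked peak-minus-minimum fluorescence over baseline, integrated ratio, B score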
MrgX1 ag: agonists of human MrgX1 receptor. Q96LB2. MrgX1-HEK293 cells, Fluo-4 calcium fluorescence, agonist mode; hits give high values. B-score at 10 µM. 310,000 compounds, 0.44% hits;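 active = calcium response B-score plate-corrected fluorescence ratio at least 3 library SD, with starting fluorescence B-score inside 5 SD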
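Test system: HEK293 cells stably expressing human MrgX1 receptor; Input: fifteen thousand cells per well; Dosing: compound delivered in addition one of three; Schedule: overnight seeding, then 1 h dark dye loading; Technique: Fluo-4 NW calcium fluorescence; Measure: B-scored fluorescence response ratio; Controls: positive and negative controls per plate.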
MrgX1 antagonist: blocks BAM8-22 activation of human MrgX1 receptor; MRGX1-HEK293 calcium flux, Fluo-4, BAM8-22 antagonism; hits give low values; B-score at 10 µM; Q96LB2; AID 588676; 310,000 compounds, 1.3% hits;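 active = calcium-response B-score plate-corrected more than 3 library SD below zero, starting fluorescence within 5 deviations, no agonist response on first addition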;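 note: peak minus trough fluorescence over baseline after final BAM8-22 challenge near maximal dose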
RGS4 block valid: RGS4 inhibitor validation; shares compounds with RGS4 block; HEK293 M3R/RGS4, carbachol calcium Fluo-4 fluorescence; carbachol added at its EC20; 0 = buffer wells, 100 = carbachol control; calcium response, % at 10 µM; 1,700 compounds, 65% hits; AID 492999;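 active = duplicate-averaged calcium response above the buffer-only control mean plus 5 SD of those controls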;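 note: integrated fluorescence ratio F max minus min over baseline F0; higher response in RGS4-induced cells means RGS4 inhibition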
RGS4 uninduced: checks RGS4 inhibitor effects in non-induced HEK293 M3R cells; 1,900 compounds, 20% hits; activity (percent), % at 10 µM; carbachol calcium Fluo-4; submaximal (EC20) carbachol stimulus; buffer wells 0%, carbachol control wells 100%; shares compounds with RGS4 block; call rule not given here;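 note: RGS4 induction absent so cells express M3R without RGS4; higher means more calcium signal and flags a non-specific hit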
M3R basal Ca ctr: signal in non-induced cells without carbachol, RGS4 inhibitor counter-screen; shares compounds with RGS4 block; HEK293 M3R/RGS4 non-induced, Fluo-4 calcium, no carbachol; normalised: buffer wells 0%, carbachol wells 100%; calcium response (agonist-mode artifact), % at 10 µM; 1,900 compounds, 22% hits;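 active = duplicate-averaged calcium rise in uninduced cells above buffer wells' mean plus 5 SD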
MrgX1 ag reconf: human MrgX1 agonism, re-confirmation screen; MrgX1-HEK293, Fluo-4 calcium fluorescence, FDSS; activation, % at 10 µM; AID 602412; shares compounds with MrgX1 ag; 600 compounds, 78% hits;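 active = calcium signal rise, corrected for plate position, at least 3 library SD high, with starting brightness within 5 such deviations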
MrgX1 allo conf: reconfirmed allosteric activator of human MrgX1 receptor. shares compounds with MrgX1 PAM. MrgX1-HEK293, Fluo-4 calcium fluorescence, FDSS. activation (ratio percentage), % at 10 µM. 1,200 compounds, 13% hits. AID 602413;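 active = ratio at least 3 SD above the weak peptide control, stable starting fluorescence, no direct agonism earlier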;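 note: compound followed by low BAM8-22 agonist challenge near EC20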
MrgX1 antag conf: confirmation of human MrgX1 receptor antagonists; shares compounds with MrgX1 antagonist; MrgX1-HEK293, BAM8-22 calcium flux, Fluo-4; hits give low values; remaining BAM8-22 calcium response % of control (hits give low values), % at 10 µM; 2,300 compounds, 19% hits;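 active = remaining agonist calcium response no higher than 100% minus 3 SD of agonist-only control wells, with starting fluorescence near control levels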;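 note: agonist BAM8-22 given at a near maximal EC90 to ECmax level; peak minus minimum fluorescence divided by baseline after agonist addition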
HEK293 Ca flux: MrgX1 antagonist counter-screen hit in parental HEK293 cells. shares compounds with MrgX1 antagonist. Fluo-4 calcium fluorescence, FDSS. fluorescence ratio F(max-min)/F0 at 10 µM. 4,000 compounds, 2% hits. AID 624111;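 active = duplicate-averaged calcium fluorescence ratio at least three times the standard deviation of buffer wells, a nonspecific response in parental cells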
HEK293 Ca counter: activity in parental HEK293 cells without MrgX1; shares compounds with MrgX1 antagonist; parental HEK293 calcium flux, Fluo-4 fluorescence ratio; hits give high values; fluorescence ratio F(max-min)/F0 at 10 µM; 4,000 compounds, 0.4% hits; AID 624114;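 active = calcium fluorescence ratio, averaged over duplicates, at least 3 SD of the buffer-well ratio, meaning a nonspecific response in receptor-free cells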;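 note: untransfected parental HEK293 lacking MrgX1 used as counterscreen for MrgX1 allosteric activators; fluorescence change taken during the second addition on a kinetic imager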
HEK293 Ca cntr2: counter-screen for MrgX1 activators: effect in parental HEK293 cells. shares compounds with MrgX1 antagonist. 4,000 compounds, 8.7% hits. fluorescence ratio F(max-min)/F0 at 10 µM. Fluo-4 calcium fluorescence (FDSS); hits give high values;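 active = calcium fluorescence ratio at least three times the spread of buffer wells, meaning a non-specific response in parental cells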
Each line names hits and unclear results; the compound was inactive in the other large screens (follow-up assays come after a bar, where shown).

Cc1ccc(NC(=O)CSC(N)=O)cc1Cl	RGS4 block 6.07, MrgX1 antagonist -4.95 | RGS4 block valid 12.0% | RGS4 uninduced inactive | M3R basal Ca ctr inactive | MrgX1 antag conf 85.5% | HEK293 Ca flux inactive | HEK293 Ca counter inactive | HEK293 Ca cntr2 inactive
CC(C)(C)C1CCc2c(sc(NC(=O)C3CC=CCC3C(=O)O)c2C#N)C1 (stereo not given)	none
O=C1C(Cl)=C(NS(=O)(=O)c2ccc([N+](=O)[O-])cc2)C(=O)c2ccccc21	RGS4 block 8.48, MrgX1 PAM 21.2 | RGS4 block valid 42.5% | RGS4 uninduced inactive | M3R basal Ca ctr inactive | MrgX1 allo conf 14.3% | HEK293 Ca flux inactive | HEK293 Ca counter inactive | HEK293 Ca cntr2 inactive
COc1ccc(CS(=O)(=O)/C(Cl)=C(/Cl)C(=O)Nc2ccc(OC)nc2)cc1	RGS4 block 12.7, MrgX1 ag 46.8 | RGS4 block valid 57.0% | RGS4 uninduced 32.0% | M3R basal Ca ctr 12.0% | MrgX1 ag reconf 191.0% | HEK293 Ca flux inactive | HEK293 Ca counter inactive | HEK293 Ca cntr2 inactive
COC(=O)c1nnn(-c2nc(N3CCOCC3)nc(N3CCOCC3)n2)c1C	none
COc1ccc(OC)c(CN2CCN(Cc3cccc4ccccc34)CC2)c1	none
CCOc1ccc(-c2[nH]ncc2Oc2ccccc2OCC)c(O)c1	MrgX1 PAM 6.7 | MrgX1 allo conf inactive | HEK293 Ca flux inactive | HEK293 Ca counter inactive | HEK293 Ca cntr2 inactive
COc1cc(C2(c3ccc(O)c(OC)c3)C(=O)Nc3c(C)cc(Br)cc32)ccc1O	RGS4 block 11.5, MrgX1 antagonist -4.6 | RGS4 block valid 43.0% | RGS4 uninduced inactive | M3R basal Ca ctr 25.0% | MrgX1 antag conf 83.1% | HEK293 Ca flux inactive | HEK293 Ca counter inactive | HEK293 Ca cntr2 inactive
Cc1cccc(Cc2nnc(CCC(=O)N(C)C3CCOC3)o2)c1 (stereo not given)	none
CC(C)N1CCNCC1	none
COc1cccc(NC(=O)NC2CCCCCCC2)c1	RGS4 block 18.4 | RGS4 block valid inactive | RGS4 uninduced inactive | M3R basal Ca ctr inactive
CCOCCCNC(=O)CN1C(=O)COc2ccc(S(=O)(=O)N3CCOCC3)cc21	RGS4 block 27 | RGS4 block valid 6.5% | RGS4 uninduced inactive | M3R basal Ca ctr inactive
COc1ccc(C(=O)CCN2CCc3cc(OC)c(OC)cc3C2)cc1	MrgX1 ag 42.5 | RGS4 uninduced inactive | M3R basal Ca ctr 8.5% | MrgX1 ag reconf inactive | HEK293 Ca flux inactive | HEK293 Ca counter inactive | HEK293 Ca cntr2 inactive
O=C(C1CCC(Cn2c(=O)[nH]c3ccccc3c2=O)CC1)N1CCN(c2ccccc2)CC1 (stereo not given)	none | RGS4 uninduced inactive | M3R basal Ca ctr inactive
O=C(COc1ccc2c3c(c(=O)oc2c1)CCC3)Nc1ccccn1	none
OC(COc1ccccc1)CN(Cc1ccccc1)CC(O)COc1ccccc1 (stereo not given)	none (no result: RGS4 block, RGS4 act)
O=C(CSc1cn(CCNC(=O)c2cccs2)c2ccccc12)NC1CCCC1	none
Cc1cc(-c2nnc(-c3cccc(Cl)c3)o2)no1	none
COc1ccc(C2=Nn3c(nnc3-c3ccncc3)SC2)cc1OC	RGS4 block 5.15, MrgX1 PAM 8.17 | RGS4 block valid 9.0% | RGS4 uninduced inactive | M3R basal Ca ctr inactive | MrgX1 allo conf inactive | HEK293 Ca flux inactive | HEK293 Ca counter inactive | HEK293 Ca cntr2 inactive
CC(C)CCCN1C(N(C)C)=NC[C@@H]1Cc1ccccc1	none (no result: RGS4 block, RGS4 act)
COc1ccc(Cl)cc1NC(=O)c1sc2nc(C)nc(N3CCOCC3)c2c1C	none
COc1ccc(C2C(C#N)=C(N)Oc3cc(O)ccc32)cc1Cl (stereo not given)	RGS4 block 6.8, MrgX1 ag 49 | RGS4 block valid 20% | RGS4 uninduced 43% | M3R basal Ca ctr 40% | MrgX1 ag reconf inactive | HEK293 Ca flux inactive | HEK293 Ca counter inactive | HEK293 Ca cntr2 inactive
Cc1cc(=O)oc2c3c(cc(OCC(=O)N[C@@H](Cc4ccccc4)C(=O)O)c12)OC(C)(C)CC3	none
Cc1ccc(CN=Cc2[nH]c3ccc(Br)c(Cl)c3c2O)cc1	MrgX1 antagonist -6.8 | RGS4 block valid inactive | RGS4 uninduced inactive | M3R basal Ca ctr 48% | MrgX1 antag conf inactive | HEK293 Ca flux 0.23 | HEK293 Ca counter inactive | HEK293 Ca cntr2 inactive
Cc1cc2nc(=O)c(/C=C3\C=Nc4ccccc43)c(N)n2o1	none
O=[N+]([O-])c1ccc2nc(-c3ccc(OC(F)F)cc3)cn2c1	none
C[N+](C)(C)C/C=C1/COCO1	RGS4 block 7.3, RGS4 act -9.1, MrgX1 ag 67 | RGS4 block valid 14% | RGS4 uninduced inactive | M3R basal Ca ctr 386% | MrgX1 ag reconf 328% | HEK293 Ca flux inactive | HEK293 Ca counter inactive | HEK293 Ca cntr2 67
